Assay outcomes from PubChem.
SENP6 block: SENP6 protease inhibition. Q9GZR1. Recombinant SENP6 catalytic domain, aminoluciferin luminescence. inhibition, % at 10 µM. 330,000 compounds, 1.8% hits. AID 2599;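 active = inhibition above about 50% at the single tested dose, limit read from the data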;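 also: plate controls were DMSO wells with enzyme for no effect and DMSO wells lacking enzyme for full effect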
SENP7 block: blocks the human protease SENP7 | Q9BQF6 | recombinant SENP7, Z-RLRGG-aminoluciferin luminescence, 40 min | inhibition, % at 5 µM | 330,000 compounds, 1.5% hits;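 active = inhibition above about 50% at the single test dose, limit read from the data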;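 also: plate controls were DMSO with enzyme for no effect and no enzyme buffer wells for full effect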
UBC13 inh: blocks human UBC13 polyubiquitin chain formation; 330,000 compounds, 0.47% hits; TR-FRET; AID 485273; inhibition, % at 20 µM; in the data active = inhibition above about 45%, passing the limit was not always enough
SENP8 block-1: blocks human SENP8 cleavage of Nedd8 substrate; Q96LD8; recombinant SENP8, Nedd8 substrate fluorescence; inhibition, % at 20 µM; 360,000 compounds, 0.64% hits; AID 602440; in the data active = inhibition mostly above about 40%, no sharp cut-off; inactive = mostly below about 27%
Apaf-1 inh: inhibitors of human Apaf-1 apoptosome. O14727. inhibition, % at 20 µM. reconstituted apoptosome caspase-3 activity, DEVD-Rh110 fluorescence. 330,000 compounds, 0.71% hits. AID 489030; active = inhibition of at least 40% at 20 µM;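 also: plate controls were DMSO wells for no effect and DEVD-CHO caspase inhibitor wells for full effect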
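System: Apoptosome proteins | Medium: Hepes pH 7.5 with detergent and BSA | Also added: Cytochrome c trigger plus (Z-DEVD)2-Rh110 caspase-3 substrate | Incubation: 30 min compound preincubation, 50 min activation, room temperature | Detection: Rhodamine 110 fluorescence at Ex 480/Em 540 nm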
SENP8 block-2: inhibitors of human SENP8 protease; Q96LD8; purified SENP8, Z-RLRGG-aminoluciferin cleavage, luminescence; inhibition, % at 10 µM; 330,000 compounds, 1.2% hits; AID 2540; in the data active = inhibition above about 50%
Casp3 UBC13 ctr: caspase-3 inhibition (UBC13 counter-screen) | shares compounds with UBC13 inh | Recombinant caspase-3, Caspase-Glo 3/7 luminescence, 60 min | inhibition, % at 20 µM | 1,400 compounds, 4% hits | AID 488856;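 active = mean inhibition across replicates above about 26%, limit read from the data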;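 also: plate controls were DMSO with caspase-3 for no effect and DMSO wells lacking enzyme for full effect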
UBC13 confirm: confirmation of human UBC13 polyubiquitin inhibitors. UBC13 polyubiquitination, TR-FRET, biochemical. inhibition, % at 10 µM. 1,400 compounds, 68% hits. AID 488859. shares compounds with UBC13 inh; in the data active = inhibition above about 45%
Apaf-1 inh conf: Apaf-1 inhibition, single-dose confirmed | shares compounds with Apaf-1 inh | reconstituted apoptosome, caspase-3 DEVD-Rh110 fluorescence | inhibition, % at 20 µM | 1,800 compounds, 25% hits | AID 504614;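 active = mean inhibition of at least 40% at 20 µM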;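 also: plate controls were DMSO wells for no effect and DEVD-CHO caspase inhibitor control wells for full effect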
Rh110 quench: Rh110 signal interference in Apaf-1 inhibitor counter-screen; activation (fluorescence interference), % at 20 µM; shares compounds with Apaf-1 inh; AID 504615; Rh110 fluorescence interference, quenched caspase reaction; 1,800 tested, under 10 active;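 active = signal rise of 40% or more at 20 µM, treated as a fluorescence artifact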
Fluor interf inh: shows fluorescence interference in the Apaf-1 inhibitor assay format | shares compounds with Apaf-1 inh | fluorescence interference counterscreen, Apaf-1 assay format | IC50, µM | 460 tested, under 10 active | AID 588538; call rule not given here
SENP8 conf: SENP8 (human) inhibition, single concentration confirmation; AID 624319; 1,400 compounds, 15% hits; inhibition, % at 25 µM; shares compounds with SENP8 block-1; purified SENP8, Nedd8-AMC/pro-Nedd8 cleavage fluorescence, 30 min; in the data active = inhibition mostly above about 39%, no sharp cut-off; inactive = mostly below about 34%
Active calls of the source: *; i = inactive; . = not tested or not shown. A selection: hits, their analogues and other compounds. The true share with any hit is near 3%.

SMILES	SENP6 block	SENP7 block	UBC13 inh	SENP8 block-1	Apaf-1 inh	SENP8 block-2	Apaf-1 inh conf	Rh110 quench	others
COc1cc(/C=N/N=C(N)N)ccc1OCc1ccc(Cl)cc1	-38	-12	91*	26	40*	-27	13	7	Casp3 UBC13 ctr=-3;UBC13 confirm=112*
C#CCOCCOCCOCCNc1nc(N2CCN(C(=O)CCCCCCCCCCNC(=O)Cn3cc(CCCCCN)nn3)CC2)nc(N2CCN(C(=O)CCCCCCCCCCNC(=O)[C@H]([C@@H](C)CC)n3cc(CCCCN=C(N)N)nn3)CC2)n1	-31	6	121*	30	85*	-17	69*	3	Casp3 UBC13 ctr=-4;UBC13 confirm=124*;Fluor interf inh=>100
CSc1nnc(-c2ccc(F)cc2)o1	-3	17	4	6	-2	2	.	.
C=C(C)CNC(=S)Nc1cccc2cnccc12	-5	-3	-13	-11	-4	-6	.	.
CC(C)(C)OC(=O)[C@H](Cc1ccccc1)NC(=O)c1nc[nH]c1C(=O)N[C@@H](CCCCN)C(=O)OC(C)(C)C	-13	-1	73*	14	51*	-3	10	7	Casp3 UBC13 ctr=-4;UBC13 confirm=76*
COc1cc(/C=C/c2nc3ccccc3c(=O)[nH]2)ccc1O	.	.	.	i	.	.	.	.
COc1ccc(-c2ccc(SCC(=O)NC3CCCCC3)nn2)cc1	1	2	-1	9	4	-3	.	.
CNC(=O)c1ccc(-c2nc(-c3ccccc3)cs2)cc1	2	4	1	-243	8	-3	.	.
CC(C)CCNC(=O)CCn1nc(-c2ccc(Cl)cc2)ccc1=O	-18	9	0	-3	13	1	.	.
COc1ccc2nc(C)cc(N/N=C/c3ccc(F)cc3)c2c1	9	-3	97*	-310	50*	-13	12	5	Casp3 UBC13 ctr=-1;UBC13 confirm=113*
CCSc1ccc2c(c1)N(CCCN1CCN(C)CC1)c1ccccc1S2	-20	0	75*	-27	57*	-6	18	-1	Casp3 UBC13 ctr=-2;UBC13 confirm=64*
C#CCOCCOCCOCCNc1nc(N2CCN(C(=O)CCCCCCCCCCNC(=O)[C@H]([C@@H](C)CC)n3cc(CCCCCN)nn3)CC2)nc(N2CCN(C(=O)CCCCCCCCCCNC(=O)[C@H](CCCCN)n3cc(CCCC(=O)O)nn3)CC2)n1	-27	1	114*	15	56*	-13	28	20	Casp3 UBC13 ctr=-2;UBC13 confirm=105*
COc1cccc(CNC(=O)[C@@H]2CCCN2C(=O)[C@@H]2CCCN2C(=O)c2ccc(Cl)cc2)c1	.	.	.	-1	.	.	.	.
COc1ccc(-c2oc3c(OC)c(OC)c(OC)c(O)c3c(=O)c2OC)cc1OC	0	-4	-3	-3	-1	-2	.	.
CC[C@@H](C)[C@@H]1CN([C@@H](CN2CCC[C@H]2CN2C(N)=NC[C@@H]2Cc2ccccc2)C(C)C)C(=N)N1CCCC1CCCC1	-18	-1	72*	16	63*	5	13	11	Casp3 UBC13 ctr=-3;UBC13 confirm=76*
COP(=O)(c1ccc(N(C)C)cc1)C(O)c1ccccc1 (centres undefined)	-8	3	3	13	3	8	.	.
Cn1cnnc1SCC(=O)NC(=O)NCc1ccccc1	-3	3	8	16	-13	6	.	.
CN[C@H]1CC[C@@H](c2ccc(Cl)c(Cl)c2)c2ccccc21	6	1	.	10	54*	-8	5	-3	Casp3 UBC13 ctr=-3
CC(=O)c1c(C)nn(CC(=O)NC2CCCN(Cc3ccc(CC(C)C)cc3)C2)c1C (centres undefined)	12	1	-4	10	1	-2	.	.
C=CCN1C=C2C(=O)C(C)(OC(=O)CCC(=O)OC)C(=O)C=C2C=C1C1CC1 (centres undefined)	27	1	-32	-21	43*	9	53*	2	Fluor interf inh=>100
O=C1c2ccccc2C(=O)c2c1ccc1c(=O)n(-c3ccccc3)[nH]c21	14	11	-50	26	9	3	.	.
COc1ccccc1/C=C/C(=O)NCC(=O)N/N=C/c1cc(Br)ccc1OC	-9	3	0	-73	17	-4	.	.
NC(=O)CSc1nc2scc(-c3ccc(Cl)cc3)c2c(=O)n1Cc1ccccc1	2	-4	-16	6	47*	-5	18	2
CC1(C(=O)NS(=O)(=O)Cc2ccccc2)CCN1C(=O)Cc1ccccc1Cl (centres undefined)	.	.	.	14	.	.	.	.
CNC(=S)NNC(=O)c1sc(-c2cc(C)on2)nc1C	-5	-2	-1	-125	-3	2	.	.
CN1CCN(c2cc(-c3cc(O)c4ncccc4c3)ccn2)CC1	-6	4	100*	52*	11	-2	.	.	Casp3 UBC13 ctr=14;UBC13 confirm=102*;SENP8 conf=48*
COC(=O)c1ccc(COc2c(F)c(F)cc(F)c2F)o1	-16	-7	1	6	-1	-13	.	.
Cc1ccc(NC(=O)CS(=O)CC(=O)NCCCc2ccccc2)cc1Cl (centres undefined)	-8	0	65*	41*	-8	-5	.	.	Casp3 UBC13 ctr=3;UBC13 confirm=73*;SENP8 conf=17
OCCN1CCN(CCCN2c3ccccc3Sc3ccc(C(F)(F)F)cc32)CC1	-4	7	87*	-34	48*	1	9	5	Casp3 UBC13 ctr=-2;UBC13 confirm=92*
O=C1/C(=C/c2ccc(O)c(O)c2)SC(=S)N1Nc1ccccc1	.	.	.	28	.	.	.	.
